Measurements taken from publication PMC9079887 (RSC Advances, 2018).

Tests used:
[1] = target: T1, Cathepsin K (Homo sapiens, UniProt P43235); assay: Cathepsin activity assay, z-Phe-Arg-AMC substrate, cathepsin K; format: biochemical; conditions: read-out: IC50 Cathepsin K, pH 5.5, tested under 10 μM
T1 sequence (P43235 115-329): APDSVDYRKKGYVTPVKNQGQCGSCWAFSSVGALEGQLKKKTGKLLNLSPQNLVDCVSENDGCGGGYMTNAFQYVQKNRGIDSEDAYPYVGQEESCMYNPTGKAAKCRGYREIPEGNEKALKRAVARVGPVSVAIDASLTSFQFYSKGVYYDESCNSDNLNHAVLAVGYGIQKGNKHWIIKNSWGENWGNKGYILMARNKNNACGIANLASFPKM
Procedure, shortened: (§1)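 Cathepsin activity was read fluorimetrically on a microplate reader with z-Phe-Arg-AMC as substrate. Activity data were fitted to a linearized curve, and IC50 was read from that curve.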

[2] = target: Cathepsin L (Homo sapiens, UniProt P07711); assay: Cathepsin activity assay, z-Phe-Arg-AMC substrate, cathepsin L; format: biochemical; conditions: read-out: IC50 Cathepsin L, pH 5.5, tested under 10 μM
Procedure, shortened: as §1

[3] = system: pro-MMP-2; conditions: <50 μmol L^−1; cited from earlier work
[4] = system: activated form of MMP-2; conditions: <50 μmol L^−1; cited from earlier work

Sequence of Cathepsin L (P07711 114-333, species assumed): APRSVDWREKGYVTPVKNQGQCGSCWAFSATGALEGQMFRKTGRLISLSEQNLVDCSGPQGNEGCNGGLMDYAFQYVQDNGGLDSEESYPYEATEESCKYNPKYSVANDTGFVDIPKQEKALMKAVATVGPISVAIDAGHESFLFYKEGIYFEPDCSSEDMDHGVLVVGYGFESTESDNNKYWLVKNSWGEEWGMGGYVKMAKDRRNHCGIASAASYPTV

Compound | IC50 [1] [µM] | IC50 [2] [µM] | effect on activity and expression of pro-MMP-2 [3] | effect on the activated form of MMP-2 [4]
[Cl][Eu]([Cl])[Cl] [EuCl3·6H2O] | > 10 | > 10 |  | 
[Cl-].[Cl-].[Cl-].[Gd+3] [GdCl36H2O] | > 10 | > 10 |  | 
O.O.O.O.O.O.O.[Cl-].[Cl-].[Cl-].[La+3] [LaCl3·7H2O] |  |  | inhibits the activity and expression of pro-MMP-2 | does not suppress the activated form of MMP-2

The next lines start with results.

IC50 [1] [µM] | IC50 [2] [µM] | Compound | effect on activity and expression of pro-MMP-2 [3] | effect on the activated form of MMP-2 [4]
> 10 | > 10 | [Cl-].[Cl-].[Cl-].[La+3] [LaCl3·7H2O] |  | 
> 10 | > 10 | [Cl-].[Cl-].[Cl-].[Tb+3] [TbCl3·6H2O] |  | 
> 10 | > 10 | [Cl][Yb]([Cl])[Cl] [YbCl3·6H2O] |  | 
